# TRPC4 PAM – positive allosteric modulators of TRPC4, primary screen, cell-based, mouse TRPC4beta, HEK293 mu-opioid, Fluo-4 calcium. DAMGO EC20, Fluo-4 Ca2+ flux; hits give high values. Short transient receptor potential channel 4 (Mus musculus), Q9QUQ5. B-score at 10 µM. 310,000 tested, 0.42% active;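 active = B-score of calcium response area above 5 SD of library B-scores, with initial fluorescence ratio within 5 SD of library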;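 also: B-score of integrated fluorescence ratio over time as area under calcium response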
# TRPC6 inh – mouse TRPC6 channel inhibitors, primary screen, cell-based, HEK293, membrane potential dye | AID 2553, 2010 | ACh-evoked depolarization; hits give low values | Short transient receptor potential channel 6 (Mus musculus), Q61143 | B-score at 10 µM | 310,000 tested, 1.1% active;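 active = B-score under library mean minus 3 SD, initial fluorescence not abnormally high, positive integrated signal ratio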;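 also: B-score derived from integrated fluorescence ratio over the kinetic read; more negative B-score means stronger inhibition of depolarization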
# TRPC4 act – activators of mouse TRPC4 channel, primary screen, Fluo4 calcium, HEK293 TRPC4beta/mu-opioid cells; 310,000 tested, 0.49% active; Short transient receptor potential channel 4 (Mus musculus), Q9QUQ5; B-score at 10 µM; Fluo4 calcium fluorescence; hits give high values;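 active = B-score above 5 SD of library B-scores, and initial fluorescence ratio not above library mean plus 5 SD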;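 also: positive B-score marks a calcium rise read as TRPC4 activation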
#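 Assay system: HEK293 stable line with TRPC4beta plus mu-opioid receptor. Times: dye 45 min RT, read 110 s. Measured by: kinetic Fluo4 calcium fluorescence. Measure: B score of integrated ratio. Controls: assay buffer as low control, maximal DAMGO as high control.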
# TRPC4 inh – inhibitors of mouse TRPC4 channel, primary screen, Fluo4 calcium, HEK293 TRPC4beta/mu-opioid cells. DAMGO-evoked Fluo4 calcium flux; hits give low values. 300,000 tested, 0.39% active. B-score at 10 µM. Short transient receptor potential channel 4 (Mus musculus), Q9QUQ5;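 active = B-score over 3 SD under the library average, no early fluorescence shift, positive overall ratio signal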
#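 Material: HEK293 cells with stable TRPC4beta plus mu-opioid receptor expression / Probe or stimulus: DAMGO in two steps, submaximal then maximal / Compound: single concentration per test compound / Technique: kinetic Fluo4 fluorescence imaging of calcium influx / Read-out: per-well B score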
# TRPC6 activator – mouse TRPC6 channel activators, primary screen, cell-based, HEK293, membrane potential dye. AID 2550, 2010. Short transient receptor potential channel 6 (Mus musculus), Q61143. 310,000 tested, 0.13% active. B-score at 10 µM. HEK293-TRPC6 membrane potential dye fluorescence; hits give high values;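 active = B-score of the integrated fluorescence ratio above library mean plus 3 SD, and starting fluorescence ratio within library mean plus 5 SD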;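 also: higher score means more depolarization so channel activation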
# Active calls of the source: *; i = inactive. Shown are actives, neighbours in structure and some others; about 2.3% of the full set was active somewhere.
SMILES,TRPC4 PAM,TRPC6 inh,TRPC4 act,TRPC4 inh,TRPC6 activator
CCCc1nnc(NC(=O)CCC(=O)N2CCN(Cc3cc(F)ccc3OC)CC2)s1,i,i,i,i,i
c1ccc(CN2CCN(c3nc(NCc4ccco4)c4ccccc4n3)CC2)cc1,i,i,i,i,i
CN1CCN(c2ccc([N+](=O)[O-])cc2NC(=O)c2cccs2)CC1,i,i,i,i,i
Cc1ccc(NC(=O)N2CCCC2C(=O)NCCc2ccccc2)cc1 (configuration not stated),i,i,i,-6*,i
Cc1ccc(-n2cccn2)c(CN2CCC(CO)(CCc3ccccc3)CC2)c1,i,i,56*,i,i
O=C(Cn1nnc(-c2ccccc2)n1)c1ccccc1,i,i,i,i,i
CC1(C)CC2CC(C)(CN2CC(O)COc2ccccc2)C1 (configuration not stated),i,i,i,-9*,i
CN(C)CCCNCC(=O)NN(c1ccccc1)c1ccccc1,i,i,i,i,i
CCCCNC(=S)Nc1ccc2nc3n(c(=O)c2c1)CCCCC3,i,i,i,i,i
Clc1ccc2nc(N3CCNCC3)nc(-c3ccccc3)c2c1,i,i,102*,i,i
COc1ccc(OC)c(-c2nc3cc4ccccc4cc3nc2-c2ccccc2)c1,i,i,i,i,i
CCN(c1ccccc1)S(=O)(=O)c1cc([N+](=O)[O-])ccc1N,i,-5.6*,i,i,i
COc1ccc(C(CNC(=O)COc2ccccc2OC)N(C)C)cc1OC (configuration not stated),i,i,137*,i,i
COc1ccc(-c2csc(N(CCCN(C)C)C(=O)c3ccc(Br)cc3)n2)cc1,i,i,i,i,i
CCCN(CCC)CCCNC(=S)Nc1ccc2nc(N3CCN(CC)CC3)cc(C)c2c1,i,i,i,i,i
COc1ccc(CC(O)CC2c3c(cc4c(c3OC)OCO4)CCN2C)cc1 (configuration not stated),i,i,58*,-6*,i
COc1ccc(CN2CCC(N(CCc3ccccc3)Cc3ccccc3)CC2)c(OC)c1,i,i,143*,i,i
C#CC[N+]1(CC#Cc2cccc3ccccc23)CCOCC1,37*,i,i,i,i
O=C(O)C1Cc2c([nH]c3ccccc23)C(c2ccc3c(c2)OCO3)N1 (configuration not stated),i,i,i,i,i
O=C(CN1CCN(Cc2ccccc2)CC1)N/N=C/c1ccc(Br)s1,i,i,i,i,i
CC1(C)Cc2nc3oc4c(=O)n(CC(=O)Nc5ccccc5)cnc4c3cc2CO1,i,i,i,-6*,i
COc1cccc(CNC(=O)CCC2CCCN(C3CCOCC3)C2)c1 (configuration not stated),i,i,i,i,i
CCOC(=O)c1c(NC(=O)COc2ccc3ccc(=O)oc3c2)sc(C(=O)N(C)C)c1C,i,i,i,i,i
Cc1cc(C(=O)N2CCN(c3ccc([N+](=O)[O-])cc3)CC2)n[nH]1,i,i,i,i,i
Cc1c(C(=O)N(Cc2cccs2)C2CCS(=O)(=O)C2)oc2ccccc12 (configuration not stated),i,i,67*,i,i
SMILES,TRPC4 PAM,TRPC6 inh,TRPC4 act,TRPC4 inh,TRPC6 activator
Cc1ccc(NC(=O)CC(=O)c2ccccc2)cc1C,i,i,i,i,i
COc1ccc(OCC(O)CNC(=O)c2ccc(OC)cc2)cc1 (configuration not stated),i,i,i,i,i
CCCCCCNC(=O)CNC(=S)N(Cc1cccs1)C1CCCCC1,i,i,i,i,i
CC(=O)N1N=C(c2c(-c3ccccc3)c3cc(C)ccc3[nH]c2=O)CC1c1ccco1 (configuration not stated),24*,i,i,i,i
CCC(=O)NCCc1cc2ccc(C)c(C)c2[nH]c1=O,i,i,i,i,i
COC(=O)c1ccc(/C=N/OCC(=O)NC2CCCC(C)C2C)cc1 (configuration not stated),i,i,i,i,i
COc1ccccc1C1C2=C(CCCC2=O)N(CC(=O)O)C2=C1C(=O)CCC2,i,i,i,i,i
O=C(C1CCN(c2nnc(-n3cccc3)s2)CC1)N1CCN(Cc2ccc3c(c2)OCO3)CC1,i,i,i,i,i
Fc1ccccc1Sc1ccccc1CNC1=NCCN1,i,i,i,-6*,i
Oc1ccccc1Oc1ncc(Br)c(Cl)n1,i,i,i,i,i
Brc1ccc(OCc2ccccc2)c(CNCC2CCCO2)c1 (configuration not stated),i,i,i,-6*,i
CN1CCc2c(sc(NC(=O)c3ccc(S(=O)(=O)N4CCCC4)cc3)c2C(N)=O)C1,i,-6*,i,i,i
O=C1CC(O)(C(F)F)Oc2ccc3ccccc3c21 (configuration not stated),i,i,i,i,i
CNC(=S)N(CCc1c(C)[nH]c2ccc(F)cc12)Cc1cccnc1,i,i,i,i,i
COc1ccccc1CCC(=O)Nc1cc(S(=O)(=O)N2CCCCC2)ccc1N1CCN(C)CC1,i,i,134*,i,i
CCCCCOc1ccc(Br)cc1/C(C)=N/NC1=NCCN1,i,-5.9*,i,i,i
CCSc1nc2sc3c(c2c(=O)n1-c1ccccc1)CCN(C)C3,i,i,i,i,i
Fc1ccc(-n2cc(CNCCc3cccnc3)c(-c3ccccc3Cl)n2)cc1,i,i,124*,i,i
Cc1noc(/C=C/N(C)C)c1S(=O)(=O)N1CCCC(C(=O)Nc2ccccc2F)C1 (configuration not stated),i,i,i,i,i
CN(C)C(CNc1ccc(C(F)(F)F)cn1)c1ccccc1 (configuration not stated),i,i,97*,i,i
COCCN(C(=O)Cn1nnc2ccccc21)C(C(=O)NC1CCCC1)c1cccc(OC)c1OC (configuration not stated),i,i,i,i,i
Cn1c2ccccc2c(=O)c2c(=O)n(-c3ccccc3)c(-c3ccc(C(C)(C)C)cc3)nc21,21*,i,i,i,i
Oc1c(C=C2N=c3ccccc3=N2)sc(=S)n1-c1ccccc1,i,i,i,i,i
